The species entered for series [1] is Sus scrofa. Description: Reversible inhibition of porcine serum BAO using [7-14C]-benzylamine as substrate assessed as residual activity at 4 times IC50 preincubated for 5 mins followed by 10 fold dilution relative to control. In a few lines: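 Solutions were diluted 1:10 and 1:100, and portions were dialyzed against water at 4 °C for 24 h. Activity was read with saturating [7-14C]benzylamine; the reaction was stopped with 3 N HCl and labeled benzaldehyde extracted into ethyl acetate and counted.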

Series [2] is described as follows: Acute toxicity in ip dosed Swiss mouse assessed as appearance of tonic-clonic convulsion followed by respiratory block measured after 15 to 20 mins. The class given is organism-based. Conditions: in vivo.
The target of another series is T1, Protein-lysine 6-oxidase (Sus scrofa, UniProt P45845).
T1 sequence (P45845 whole entry): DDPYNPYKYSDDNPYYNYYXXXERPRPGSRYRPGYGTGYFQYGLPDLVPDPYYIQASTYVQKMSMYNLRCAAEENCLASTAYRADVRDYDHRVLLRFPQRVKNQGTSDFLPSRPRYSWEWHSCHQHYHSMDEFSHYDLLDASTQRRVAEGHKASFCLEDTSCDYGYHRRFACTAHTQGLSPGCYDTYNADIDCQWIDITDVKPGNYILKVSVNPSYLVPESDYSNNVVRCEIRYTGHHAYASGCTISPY
In words: Inhibition of porcine aorta lysyl oxidase preincubated for 30 mins followed by substrate addition. In a few lines: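 Porcine aorta lysyl oxidase, prepared in-house. Enzyme was preincubated with inhibitor at 6 concentrations for 30 min at 30 °C. Saturating tritiated protein-bound lysine substrate was then added and activity was measured radiochemically. In some cases H2O2 production was followed instead, by the 4-aminoantipyrine method.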

The target in series [3] is T2, Amine oxidase [flavin-containing] B (Rattus norvegicus, UniProt P19643).
T2 sequence (P19643 whole entry): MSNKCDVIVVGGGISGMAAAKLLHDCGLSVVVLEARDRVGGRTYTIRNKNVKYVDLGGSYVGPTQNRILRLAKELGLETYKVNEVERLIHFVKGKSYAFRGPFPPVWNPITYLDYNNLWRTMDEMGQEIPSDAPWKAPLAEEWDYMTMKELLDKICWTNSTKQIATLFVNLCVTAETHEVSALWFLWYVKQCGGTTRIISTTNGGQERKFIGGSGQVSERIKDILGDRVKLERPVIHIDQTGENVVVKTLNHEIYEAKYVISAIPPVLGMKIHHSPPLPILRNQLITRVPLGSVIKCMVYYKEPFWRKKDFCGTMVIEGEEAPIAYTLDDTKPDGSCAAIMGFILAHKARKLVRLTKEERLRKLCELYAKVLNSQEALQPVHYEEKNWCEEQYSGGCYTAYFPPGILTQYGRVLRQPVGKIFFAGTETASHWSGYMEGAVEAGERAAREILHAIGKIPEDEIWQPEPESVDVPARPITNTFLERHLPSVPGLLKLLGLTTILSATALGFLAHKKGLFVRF
Description: Inhibition of rat liver MAO-B using 2-phenyl[1-14C]-ethylamine/[7-14C]-benzylamine as substrate preincubated for 30 mins followed by substrate addition. In a few lines:
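MAO B source was rat liver mitochondria, obtained by 1:10 homogenization in 0.01 M phosphate pH 7.4 with 0.25 M sucrose, then centrifugation at 1000g and 10,000g (20 min each). Mitochondria were preincubated with inhibitor (6 concentrations) for 30 min at 30 °C. Saturating 2-phenyl[1-14C]ethylamine was then added and activity measured radiochemically.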

Series [4] has as its target T3, Diamine oxidase [copper-containing] (Sus scrofa, UniProt Q9TRC7).
T3 sequence (Q9TRC7 whole entry): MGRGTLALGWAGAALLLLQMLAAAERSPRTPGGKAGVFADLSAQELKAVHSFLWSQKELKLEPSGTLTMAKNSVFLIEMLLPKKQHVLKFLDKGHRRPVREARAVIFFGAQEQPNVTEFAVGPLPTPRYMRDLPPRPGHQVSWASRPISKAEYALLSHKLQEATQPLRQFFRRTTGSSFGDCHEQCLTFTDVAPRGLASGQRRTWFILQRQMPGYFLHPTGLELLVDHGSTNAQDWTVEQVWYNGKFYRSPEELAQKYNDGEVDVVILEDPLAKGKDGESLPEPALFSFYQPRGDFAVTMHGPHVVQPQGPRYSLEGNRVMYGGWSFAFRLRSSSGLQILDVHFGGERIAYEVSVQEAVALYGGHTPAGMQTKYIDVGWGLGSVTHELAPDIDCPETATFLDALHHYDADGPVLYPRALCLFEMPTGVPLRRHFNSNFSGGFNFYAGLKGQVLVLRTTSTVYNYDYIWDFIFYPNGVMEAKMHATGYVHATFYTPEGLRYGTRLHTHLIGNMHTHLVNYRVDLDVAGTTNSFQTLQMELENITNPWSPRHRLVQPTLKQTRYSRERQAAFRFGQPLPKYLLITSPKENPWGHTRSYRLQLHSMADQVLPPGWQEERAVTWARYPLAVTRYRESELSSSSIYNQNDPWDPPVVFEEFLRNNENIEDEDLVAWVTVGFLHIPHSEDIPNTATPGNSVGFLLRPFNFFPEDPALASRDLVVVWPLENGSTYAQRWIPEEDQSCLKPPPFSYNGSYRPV
Description: Inhibition of porcine kidney DAO using [1,4-14C]-putrescine as substrate preincubated for 30 mins followed by substrate addition. In a few lines:
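Porcine kidney diamine oxidase was preincubated with inhibitor at 6 concentrations for 30 min at 30 °C. Saturating [1,4-14C]putrescine was then added and activity was determined radiochemically. In some cases H2O2 production was measured by the 4-aminoantipyrine method.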

A short description of series [5]: Inhibition of porcine serum BAO using [7-14C]-benzylamine as substrate preincubated for 30 mins followed by substrate addition. Set-up: species or system Sus scrofa. In a few lines:
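Porcine serum benzylamine oxidase was preincubated with inhibitor at 6 concentrations for 30 min at 30 °C. [7-14C]Benzylamine was then added at a saturating level and radiochemical activity was measured. In some cases H2O2 formation was followed by the 4-aminoantipyrine method.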

For series [6], the species on record is Sus scrofa. Description: Mixed-type inhibition of porcine serum BAO using [7-14C]-benzylamine as substrate by Lineweaver-Burk plot analysis.
A short description of series [7]: Half life in rat. The class given is ADME, organism-based. The settings on record: in vivo.
Series [8] in a line: Oral bioavailability in rat. The settings on record: in vivo. Type of series: ADME, organism-based.
Series [9] is filed under the species Sus scrofa. Description: Non-competitive inhibition of porcine serum BAO using [7-14C]-benzylamine as substrate by Lineweaver-Burk plot analysis.

Molecules are shown by their SMILES. The source made the active and inactive calls. The rule behind the calls is not given here.

Consider 18 molecules from ChEMBL document CHEMBL3112493, “Synthesis of 2,6-disubstituted benzylamine derivatives as reversible selective inhibitors of copper amine oxidases” (Bioorg Med Chem, 2014).

One may read the LD50 as the dose expected to kill half of the subjects tested. In general, IC50 refers to the concentration that gives 50% inhibition. Low values mean higher potency, high ones lower potency. Turning to `CCOc1cccc(OCC)c1CN.Cl`, the Activity in the series filed under Sus scrofa [1] stood at 50%. For the same molecule, in [2], the median lethal dose (LD50) was found to be 74 mg/kg. For the same molecule, the IC50 against Protein-lysine 6-oxidase is > 1000 µM; in series [3], > 1000 µM; in [4], > 1000 µM; in series [5], 0.18 µM. Further, the “inhibition mode (qualitative)” value in the series filed under Sus scrofa [6] is “Active”.
`Cl.NCc1c(OCCO)cccc1OCCO`: the Activity in the series filed under Sus scrofa [1] turned out to be 50%. Also, in [2], the median lethal dose (LD50) was > 1000 mg/kg. For the same molecule, the half-maximal inhibitory concentration (IC50) against Protein-lysine 6-oxidase is > 1000 µM; in [3], > 1000 µM; in series [4], > 1000 µM; in series [5], 2.6 µM. Further, the “inhibition mode (qualitative)” value in the series listed under Sus scrofa [6] was “Active”.
`COCc1cccc(COC)c1CN.Cl`: the Activity in the series listed under Sus scrofa [1] was > 80%. The median lethal dose (LD50) in series [2] amounted to 240 mg/kg. Besides, the IC50 (against Protein-lysine 6-oxidase; in series [3]; in series [4]; in series [5]) was > 1000 µM each time. In the series listed under Sus scrofa [6], the “inhibition mode (qualitative)” value is “Active”.
As for `NCc1ccccc1O`, the half-inhibitory concentration (IC50) (against Protein-lysine 6-oxidase; in [3]; in series [4]; in series [5]) was > 1000 µM throughout.
Turning to `CCOc1ccccc1CN`, the IC50 (against Protein-lysine 6-oxidase; in [3]; in series [4]; in [5]) was > 1000 µM throughout.
As for `CCc1cccc(CC)c1CN.Cl`, the Activity in the series filed under Sus scrofa [1] was > 80%. Besides, in [2], the 50% lethal dose (LD50) is 92 mg/kg. Besides, the IC50 (against Protein-lysine 6-oxidase; in [3]; in series [4]) was > 1000 µM throughout. Further, the “inhibition mode (qualitative)” value in the series listed under Sus scrofa [6] is “Active”.
`NCc1ccccc1CO`: the IC50 (at Protein-lysine 6-oxidase; in series [3]; in [4]; in series [5]) was > 1000 µM in each case.
With `COc1cccc(OC)c1CN.Cl`, the Activity in the series filed under Sus scrofa [1] was > 80%. For the same molecule, the 50% lethal dose (LD50) in series [2] was 120 mg/kg. The IC50 against Protein-lysine 6-oxidase is > 1000 µM; in series [3], 190 µM; in series [4], > 1000 µM; in series [5], 120 µM. Moreover, the “inhibition mode (qualitative)” value in the series listed under Sus scrofa [6] was “Active”.
On to `Cl.NCc1c(OCCCCO)cccc1OCCCCO`, for which, in the series filed under Sus scrofa [1], the Activity amounted to 50%. Further, the LD50 in series [2] is 540 mg/kg. For the same molecule, the concentration for half-maximal inhibition (IC50) was > 1000 µM against Protein-lysine 6-oxidase, > 1000 µM in [3], > 1000 µM in [4] and 0.066 µM in series [5]. The “inhibition mode (qualitative)” value in the series listed under Sus scrofa [6] is “Active”.
Regarding `Cl.NCc1c(OCCCO)cccc1OCCCO`, the Activity in the series filed under Sus scrofa [1] was determined as 50%. For the same molecule, the median lethal dose (LD50) in series [2] came out at 690 mg/kg. Further, the half-maximal inhibitory concentration (IC50) is > 1000 µM against Protein-lysine 6-oxidase, > 1000 µM in series [3], > 1000 µM in [4] and 0.55 µM in series [5]. Further, the “inhibition mode (qualitative)” value in the series listed under Sus scrofa [6] was “Active”.
As for `NCc1c(O)cccc1O`, the concentration for half-maximal inhibition (IC50) (against Protein-lysine 6-oxidase; in series [3]; in series [4]; in [5]) was > 1000 µM throughout.
In general, half-life refers to how long it takes for the measured level to halve. A low value points to rapid decline. By bioavailability is commonly meant the share of a dose that reaches the circulation, judged against a reference dose that is usually intravenous. In turn, `CCOc1cncc(OCC)c1CN` showed a half-life in series [7] of 2 h. Also, the bioavailability in series [8] was found to be 51.5%.
Turning to `CCCCc1cccc(CCCC)c1CN.Cl`, the Activity in the series listed under Sus scrofa [1] was > 80%. Moreover, the 50% lethal dose (LD50) in series [2] was 54 mg/kg. In addition, the half-inhibitory concentration (IC50) against Protein-lysine 6-oxidase is > 1000 µM; in series [3], > 1000 µM; in series [4] it was > 1000 µM; in series [5], 14 µM. The “inhibition mode (qualitative)” value in the series filed under Sus scrofa [6] was “Active”.
As to `CCOCc1cccc(COCC)c1CN`, the half-inhibitory concentration (IC50) (at Protein-lysine 6-oxidase; in series [3]; in series [4]; in series [5]) was > 1000 µM throughout.
With `CC(C)Oc1cccc(OC(C)C)c1CN`, the IC50 (at Protein-lysine 6-oxidase; in series [3]; in [4]; in series [5]) was > 1000 µM throughout.
`CCCOc1cccc(OCCC)c1CN.Cl`: in the series listed under Sus scrofa [1], the Activity turned out to be 50%. Further, the 50% lethal dose (LD50) in series [2] is 37 mg/kg. Moreover, the IC50 (at Protein-lysine 6-oxidase; in series [3]; in series [4]) was > 1000 µM throughout. In the series filed under Sus scrofa [6], the “inhibition mode (qualitative)” value was “Active”.
With `CCCCOc1cccc(OCCCC)c1CN.Cl`, the Activity in the series filed under Sus scrofa [1] was found to be 50%. Besides, the LD50 in [2] came out at 25 mg/kg. Besides, the IC50 on Protein-lysine 6-oxidase is > 1000 µM; in series [3], > 1000 µM; in series [4], > 1000 µM; in series [5] it was 0.14 µM. Moreover, in the series filed under Sus scrofa [9], the inhibition result is “Active”.
On to `CCCc1cccc(CCC)c1CN.Cl`, for which, in the series listed under Sus scrofa [1], the Activity was > 80%. Besides, in series [2], the 50% lethal dose (LD50) came out at 55 mg/kg. Moreover, the IC50 against Protein-lysine 6-oxidase is > 1000 µM; in series [3], > 1000 µM; in series [4], > 1000 µM; in [5], 15 µM. Moreover, the “inhibition mode (qualitative)” value in the series listed under Sus scrofa [6] is “Active”.
